Active and inactive are the calls of the source. The rule behind the calls is not given here.
Experiments:
HEK [1] = test: Inhibition of SOCE channel in tBhQ-treated HEK cells assessed as reduction in calcium entry by measuring residual activity at 10 uM preincubated for 600 secs followed by calcium addition by Fura-2 AM by fluorescence microscopic analysis relative to control; type: cell-based; conditions: Homo sapiens, time 600.0 sec
Summary of the method: (§1)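 HEK cells; intracellular Ca2+ stores emptied with tBhQ (50 μM) in the presence of compound at 10 μM. After 600 s, Ca2+ added and intracellular Ca2+ followed by Fura-2 fluorescence microscopy. SOCE given as percent activity vs control; peak amplitude, AUC and slope of the Ca2+ rise evaluated. Traces average 200 cells over three independent experiments; Mann–Whitney U test vs control.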

[2] = Stability in CD-1 mouse liver S9 fraction assessed as parent compound remaining at 50 uM measured after 60 mins by HPLC-UV analysis; type: ADME, subcellular; conditions: read-out: Stabilty
Summary of the method: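 Incubated in mouse liver MLS9 fraction supplemented with NADPH. Residual parent substrate measured after 1 h. Three independent experiments, mean ± SEM.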

[3] = Cytotoxicity against HEK cells assessed as cell viability at 10 uM measured after 24 hrs by MTT assay relative to control; type: cell-based; conditions: human, read-out: Activity
Summary of the method: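 MTT viability assay in HEK cells with compound at 10 μM.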

HEK [4] = test: Activation of SOCE channel in tBhQ-treated HEK cells assessed as increase in AUC of calcium entry at 10 uM preincubated for 600 secs followed by calcium addition by Fura-2 AM by fluorescence microscopic analysis; type: cell-based; conditions: Homo sapiens, filed as activator, time 600.0 sec; summary of the method: as §1
HEK [5] = test: Activation of SOCE channel in […] assessed as increase in calcium entry in resting cells at 10 uM […] by Fura-2 AM by fluorescence microscopic analysis; type: cell-based; conditions: Homo sapiens
[6] = Stability in CD-1 mouse liver microsomes assessed as parent compound remaining at 50 uM measured after 60 mins by HPLC-UV analysis; type: ADME, Microsome; conditions: read-out: Stabilty

| remaining at 1 h, 50 µM [2] [%] | Compound | other results |
| --- | --- | --- |
| > 99 | Cc1noc(-c2cnn(-c3ccc(NC(=O)c4c(F)cccc4F)cc3)c2C(F)(F)F)n1 | – |
| > 99 | Cc1noc(-c2cnn(-c3ccc(NC(=O)c4ccc([N+](=O)[O-])cc4)cc3)c2C(F)(F)F)n1 | – |
| 73 | Cc1noc(-c2cnn(-c3ccc(NC(=O)c4ccc(C#N)c(F)c4)cc3)c2C(F)(F)F)n1 | – |
| 99 | Cc1noc(-c2cnn(-c3ccc(NC(=O)c4c(C)noc4C)cc3)c2C(F)(F)F)n1 | – |

The remaining lines, values behind:

| Compound | remaining at 1 h, 50 µM [2] [%] | other results |
| --- | --- | --- |
| Cc1noc(-c2cnn(-c3ccc(NC(=O)c4ccco4)cc3)c2C(F)(F)F)n1 | – | Activity (HEK [1]): 61.1% |
| CCCCCC(=O)Nc1ccc(-n2ncc(-c3nc(C)no3)c2C(F)(F)F)cc1 | 91 | viability at 24 h, 10 µM [3]: 88.5%; Activity (HEK [4]): Active; Activity (HEK [5]): inactive |
| CCOC(=O)c1cnn(-c2ccc(NC(=O)C(Cl)=C(Cl)Cl)cc2)c1C(F)(F)F | 43 | – |
| COc1ccc(OC)c(-c2ccc(NC(=O)c3ccncc3F)cc2)c1 | – | remaining at 1 h, 50 µM [6]: 15% |
| Cc1ccc(S(=O)(=O)Nc2ccc(-n3ncc(-c4nc(C)no4)c3C(F)(F)F)cc2)cc1 | 76 | – |
| CCCC(C)OC(=O)c1cnn(-c2ccc(-n3cc(-c4cccc(C(=O)O)c4)nn3)cc2)c1C(F)(F)F (stereo not drawn) | 74 | – |

From ChEMBL document CHEMBL4706718, “1,2,4-Oxadiazole-Bearing Pyrazoles as Metabolically Stable Modulators of Store-Operated Calcium Entry” (ACS Med Chem Lett, 2021)
